Source: PubChem BioAssay (Johns Hopkins Ion Channel Center)
In the library only some 3.5% were active in any assay of this set; here they are far more common.
RGS4 act – RGS4 potentiation or activation. HEK293 M3R/inducible RGS4, carbachol calcium flux Fluo4; active compounds read low. B-score at 10 µM. 310,000 compounds, 0.92% hits;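 active = B-score of the integrated calcium signal more than 4 SD below the library mean, with starting fluorescence not abnormally high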;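 also: negative B-score means reduced calcium response which marks RGS4 activation or potentiation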
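Test system: HEK293 cells with stable M3R and inducible RGS4; also added: carbachol at ECmax as muscarinic agonist stimulus; schedule: dye loading 30 min 37 °C, buffer rest 30 min RT; technique: kinetic calcium fluorescence imaging with Fluo4-AM dye, 2 µM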
MrgX1 ag – activates human MrgX1 receptor signaling; MrgX1-HEK293 cells, Fluo-4 calcium fluorescence, agonist mode; active compounds read high; B-score at 10 µM; 310,000 compounds, 0.44% hits; AID 588627;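 active = calcium response B-score plate-corrected fluorescence ratio at least 3 library SD, with starting fluorescence B-score inside 5 SD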
Target sequence (Q96LB2 whole entry, looked up): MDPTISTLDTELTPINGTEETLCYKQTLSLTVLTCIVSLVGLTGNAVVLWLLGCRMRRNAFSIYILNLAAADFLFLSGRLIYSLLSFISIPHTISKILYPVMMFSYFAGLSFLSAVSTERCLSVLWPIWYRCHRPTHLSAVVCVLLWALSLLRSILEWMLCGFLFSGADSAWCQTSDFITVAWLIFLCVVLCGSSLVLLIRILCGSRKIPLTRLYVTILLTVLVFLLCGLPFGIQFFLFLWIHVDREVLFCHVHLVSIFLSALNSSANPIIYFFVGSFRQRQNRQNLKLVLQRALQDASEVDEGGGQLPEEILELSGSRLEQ
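Assay system: MrgX1-expressing HEK293 cells / Amount: fifteen thousand cells per well / Doses: test compound in the initial addition of three / Timing: cells plated overnight, dye loaded 0.5 h 37 °C, 0.5 h room temperature / Technique: kinetic calcium dye fluorescence, Fluo-4 NW / Control set: positive and negative controls per plate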
MrgX1 PAM – allosterically activates human MrgX1 receptor signaling | Q96LB2 | AID 588675 | 310,000 compounds, 0.63% hits | MrgX1-HEK293, Fluo-4 calcium flux, FDSS; active compounds read high | B-score at 10 µM;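 active = plate-corrected calcium response at least 3 library SD above typical, normal starting fluorescence, not activating the receptor alone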;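 also: compound read alongside a low EC10 to EC30 dose of BAM8-22 agonist; peak minus trough fluorescence over baseline measured at the second addition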
RGS4 inh – human RGS4 inhibition. HEK293 M3R/RGS4 inducible, Fluo-4 calcium flux; active compounds read high; triggered by carbachol at its EC20. B-score at 10 µM. AID 463165. 310,000 compounds, 0.45% hits. P49798;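 active = B-score, a plate-corrected calcium signal, over three deviations above library mean, with baseline fluorescence within five deviations of library mean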;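 also: RGS4 expression induced by doxycycline in cells with stable M3 receptor; B-score is computed from the integrated fluorescence ratio over baseline after carbachol; higher B-score means a larger calcium signal and so more RGS4 inhibition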
Target sequence (P49798 whole entry, looked up): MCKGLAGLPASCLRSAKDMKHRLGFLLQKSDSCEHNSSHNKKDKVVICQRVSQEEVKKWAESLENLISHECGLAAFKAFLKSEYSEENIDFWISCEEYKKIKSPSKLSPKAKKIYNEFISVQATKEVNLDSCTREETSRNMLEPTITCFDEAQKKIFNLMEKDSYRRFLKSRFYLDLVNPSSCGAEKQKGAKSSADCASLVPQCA
MrgX1 antag – blocks BAM8-22 activation of human MrgX1 receptor; Q96LB2; MRGX1-HEK293 calcium flux, Fluo-4, BAM8-22 antagonism; active compounds read low; B-score at 10 µM; 310,000 compounds, 1.3% hits; AID 588676;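 active = calcium-response B-score plate-corrected more than 3 library SD below zero, starting fluorescence within 5 deviations, no agonist response on first addition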;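 also: peak minus trough fluorescence over baseline after final BAM8-22 challenge near maximal dose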
MrgX1 ant reconf – confirmation of human MrgX1 receptor antagonists. 2,300 compounds, 19% hits. shares compounds with MrgX1 antag. MrgX1-HEK293, BAM8-22 calcium flux, Fluo-4; active compounds read low. remaining BAM8-22 calcium response % of control (active compounds read low), % at 10 µM;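 active = remaining agonist calcium response no higher than 100% minus 3 SD of agonist-only control wells, with starting fluorescence near control levels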;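 also: agonist BAM8-22 given at a near maximal EC90 to ECmax level; peak minus minimum fluorescence divided by baseline after agonist addition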
HEK293 Ca flux – MrgX1 antagonist counter-screen hit in parental HEK293 cells. shares compounds with MrgX1 antag. Fluo-4 calcium fluorescence, FDSS. fluorescence ratio F(max-min)/F0 at 10 µM. 4,000 compounds, 2% hits;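 active = duplicate-averaged calcium fluorescence ratio at least three times the standard deviation of buffer wells, a nonspecific response in parental cells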
HEK293 Ca counter – MrgX1 allosteric activator counter-screen hit in parental HEK293 cells; AID 624114; parental HEK293 calcium flux, Fluo-4 fluorescence ratio; active compounds read high; shares compounds with MrgX1 antag; 4,000 compounds, 0.4% hits; fluorescence ratio F(max-min)/F0 at 10 µM;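 active = calcium fluorescence ratio, averaged over duplicates, at least 3 SD of the buffer-well ratio, meaning a nonspecific response in receptor-free cells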;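 also: untransfected parental HEK293 lacking MrgX1 used as counterscreen for MrgX1 allosteric activators; fluorescence change taken during the second addition on a kinetic imager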
HEK293 Ca cntr2 – activity in parental HEK293 cells lacking MrgX1 receptor; shares compounds with MrgX1 antag; Fluo-4 calcium fluorescence (FDSS); active compounds read high; fluorescence ratio F(max-min)/F0 at 10 µM; 4,000 compounds, 8.7% hits; AID 624115;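 active = calcium fluorescence ratio at least three times the spread of buffer wells, meaning a non-specific response in parental cells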
Numbers stand for hits; 0 = inactive; - = no result shown.

SMILES	RGS4 act	MrgX1 ag	MrgX1 PAM	RGS4 inh	MrgX1 antag	MrgX1 ant reconf	HEK293 Ca flux	HEK293 Ca counter	HEK293 Ca cntr2
Cc1oc(-c2cccs2)nc1CN1CCN(CC(C)C)C(CCO)C1 (stereo not drawn)	0	0	0	0	-4.5	0	0	0	0
CCC(C)NCCOc1cccc(Br)c1 (stereo not drawn)	0	0	0	0	-4.97	0	0	0	0
COc1ccc(NC(=O)c2nc[nH]c2C(=O)N2CCN(C(=O)OC(C)(C)C)CC2)cc1	0	0	0	0	-7.66	0	0	0	0
O=C(O)Cn1cc(C(=O)c2ccco2)c2ccccc21	0	0	0	0	-7.94	0	0	0	0
CCOc1ccc(/C=C2\SC(=S)N(NS(=O)(=O)c3ccccc3)C2=O)cc1OC	0	0	0	0	0	-	-	-	-
CCn1c(CNc2ccc(Cl)cc2)nnc1SCC#N	0	0	0	0	0	-	-	-	-
N#CCCCSc1nnnn1-c1cccc(Cl)c1	0	0	0	0	-5.8	0	0	0	0
Cc1c(O)ccc2c(CC(=O)N[C@@H](Cc3ccccc3)C(=O)O)cc(=O)oc12	0	0	0	0	-4.9	84%	0	0	0
Cc1cccc(-c2nnc(SCC(=O)C(C)(C)C)n2C)c1	0	0	0	0	0	-	-	-	-
Cc1ccccc1NC(=O)CCN1CCN(Cc2ccccc2)CC1	0	0	0	0	0	-	-	-	-
COCCn1c(=S)[nH]c2cc(OC)c(OC)cc2c1=O	0	0	0	0	-9.1	0	0	0	0
CCCn1c(N)nc2ccccc21	0	0	0	0	-5.47	0	0	0	0
O=C(Nc1nc(-c2ccc(F)c(F)c2)cs1)c1cc([N+](=O)[O-])ccc1N1CCOCC1	0	0	0	0	0	-	-	-	-
Cn1cnnc1SCC(=O)NCc1cccc(C(F)(F)F)c1	0	0	0	0	-6.48	0	0	0	0
CCN(CC)c1ccc(/C=C2/C(=O)c3ccc(C(=O)O)cc3C2=O)cc1	-	0	0	-	0	-	-	-	-
CN(C)S(=O)(=O)N(CC(=O)Nc1ccc(F)c(F)c1)c1ccccc1	0	0	0	0	-6.1	0	0	0	0
O=C(O)c1ccc(NC(=S)NC(=O)c2ccc(-c3ccccc3)cc2)cc1	0	0	0	0	-5.2	82%	0	0	0
Cc1ccc(N=Cc2cc3c(cc2O)OC(N)=C(C#N)C3c2ccccc2)cc1 (stereo not drawn)	0	0	0	0	-9.79	80.0%	0	0	0
CCN(c1ccccc1)c1cc(C)nc2ncnn12	0	0	0	0	-6.6	0	0	0	0
Cc1ccc(NC(=O)CSc2ccc3c(c2)OCCO3)nc1	0	0	0	0	0	-	-	-	-
O=C(COc1ccc(Cl)cc1)NCCc1ccccn1	0	0	0	0	-5.23	84.7%	0	0	0
O=C(NCc1ccc(Cl)cc1Cl)C1CCN(S(=O)(=O)c2ccc3c(c2)OCCCO3)CC1	0	0	0	0	-7.1	0	0	0	0
Cc1cc(O)c(C(=O)/C=C/c2ccc(Cl)cc2)c(=O)o1	0	0	0	0	0	-	-	-	-
COc1ccc(-n2c(COc3ccc(C)cc3)n[nH]c2=S)cc1	0	0	0	0	0	-	-	-	-
Cc1onc(-c2c(F)cccc2Cl)c1C(=O)Nc1nnc(C(F)(F)F)s1	0	0	0	0	-5.1	85%	0	0	0
SMILES	RGS4 act	MrgX1 ag	MrgX1 PAM	RGS4 inh	MrgX1 antag	MrgX1 ant reconf	HEK293 Ca flux	HEK293 Ca counter	HEK293 Ca cntr2
O=C(CSc1nnc(NC(=O)c2ccccc2[N+](=O)[O-])s1)NC1CCCC1	0	0	0	0	0	-	-	-	-
COc1cccc(C(=O)NC2CC3CCCC(C2)N3S(=O)(=O)c2ccccc2)c1 (stereo not drawn)	0	0	0	0	0	-	-	-	-
O=C(CN(c1ccccn1)S(=O)(=O)c1ccc(F)cc1)Nc1ccccc1	0	0	0	0	-6	0	0	0	0
COc1ccc(CC(=O)OCC(=O)Nc2ncc(Cl)cc2Cl)cc1	0	0	0	0	-4.7	0	0	0	0
Cc1noc(C)c1CSc1ccccc1C(=O)N(C)CC(=O)Nc1cccc(F)c1	0	0	0	0	0	-	-	-	-
COc1ccccc1CNC(=O)COc1cc2c(c3oc(=O)cc(C)c13)CCC(C)(C)O2	0	0	0	0	-7.6	62%	0	0	0
COc1cc(C(=O)N/N=C/c2ccc(OC(=O)c3cccc(C)c3)cc2)ccc1O	0	0	0	0	0	-	-	-	-
Cc1nn(C)cc1C(C(=O)NC1CCCCC1)N(Cc1ccc(F)cc1)C(=O)c1cnccn1 (stereo not drawn)	0	0	0	0	0	-	-	-	-
O=C(c1cccc([N+](=O)[O-])c1)N1CC2C3C=CC(C3)C2C1 (stereo not drawn)	0	0	0	0	0	-	-	-	-
O=C(CNC(=O)Cc1ccccc1)NCC(=O)OCC(=O)c1ccc(F)cc1	0	0	0	0	0	-	-	-	-
COC(=O)c1cc(Sc2cccc(Cl)c2Cl)ccn1	0	0	0	0	0	-	-	-	-
Cc1ccc(C(CNS(=O)(=O)c2ccccc2)N2CCN(C)CC2)cc1 (stereo not drawn)	0	0	0	0	-8.07	0	0	0	0
O=C(CC(=O)c1ccccc1)Nc1cc([N+](=O)[O-])ccc1Cl	0	0	0	0	0	-	-	-	-
CCOc1ccc(-n2nc3c(SCCN4CCCC4)nnc(C)c3c2C)cc1	0	0	0	0	-4.7	0	0	0	0
OCC[C@@H]1C[C@H](O)[C@@H](O)[C@]2(OCCc3ccccc32)O1	0	0	0	0	0	-	-	-	-
C#CCOCCOCCOCCNc1nc(N2CCN(C(=O)CCCCCCCCCCNC(=O)[C@H](CO)n3cc(CCCSC)nn3)CC2)nc(N2CCN(C(=O)CCCCCCCCCCNC(=O)[C@@H]([C@H](C)O)n3cc(C)nn3)CC2)n1	-	0	0	-	0	-	-	-	-
Cc1cc(C)cc(N(CC(=O)Nc2ccc(Br)cc2)S(=O)(=O)c2c(C)[nH]c(=O)[nH]c2=O)c1	0	0	0	0	0	-	-	-	-
C/C(Cl)=C\Cn1c(NCCc2ccccc2)nc2c1c(=O)n(C)c(=O)n2C	0	0	0	0	0	-	-	-	-
COc1ccc(/C(O)=C/C(=O)C(=O)NNC(=O)c2ccccc2)cc1	0	0	0	0	0	-	-	-	-
CCCOC(=O)c1ccc(NC(=O)CC(C)(C)C)cc1	0	0	0	0	-4.5	0	0	0	0
O=C(NCCCn1ccnc1)c1cc(S(=O)(=O)N2CCOCC2)c(Cl)cc1Cl	0	0	0	0	-5.1	0	0	0	0
O=S(=O)(c1ccc2ccccc2c1)N1CCN(CCO)CC1	0	0	0	0	0	-	-	-	-
